According to ChEMBL document CHEMBL1126922, “Synthesis of 2,4-disubstituted thiazoles and selenazoles as potential antitumor and antifilarial agents: 1. Methyl 4-(isothiocyanatomethyl)thiazole-2-carbamates, -selenazole-2- carbamates, and related derivatives” (J Med Chem, 1993):

Legend:
L1210 [1] = assay: Growth rate measured as ratio of population doubling time of control cells to that of treated L1210 cells at 100 uM; assay type: functional, Mus musculus
Outline: (§1)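 L1210 cells were grown in static suspension at 38 °C in Fischer's medium with 10% heat-inactivated horse serum, with test compound present continuously for 3 days. Growth rate is the treated/control slope of semilog cell number versus time, calculated as control doubling time ÷ treated doubling time. If growth slowed during the run, the final rate at day 3 was used.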

L1210 [2] = assay: Effect on DNA synthesis in L1210 measured by inhibition of incorporation of [3H]dThd into acid insoluble material after 6 hours expressed as percent of control; assay type: functional, Mus musculus; parameters: scale not given: the % may be the effect or the level left
Outline: (§2)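 L1210 cells given 100 μM compound together with [methyl-3H]dThd (20 Ci/mmol, 1 μCi/mL) or [5-3H]Urd (28.5 Ci/mmol, 1 μCi/mL). Label pulse lasted 1 h, started either at compound addition (0 h) or 6 h later. 3H in the acid-insoluble fraction was counted by liquid scintillation. Values are % of control, mean of two determinations in separate experiments, with range.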

L1210 [3] = assay: Effect on protein synthesis in L1210 measured by inhibition of incorporation of [3H]leucine into acid insoluble material after 6 hours expressed as percent of control; assay type: functional, Mus musculus; parameters: scale not given: the % may be the effect or the level left
Outline: (§3)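 100 μM compound and L-[3,4,5-3H]leucine (143 Ci/mmol, 1 μCi/mL) were added together to L1210 cells ((1-1.5) × 10^5 cells/mL) for a 1 h pulse, started at 0 h or 6 h after compound. Duplicate samples were chilled in ice-cold Puck's Saline G, washed, and precipitated with BSA plus 8% perchloric acid on ice for 30 min. The pellet was hydrolysed in 1 N NaOH at 37 °C and counted; results are % of control.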

L1210 [4] = assay: In vitro inhibitory concentration of compound against leukemia L1210 cells; assay type: functional, cell-based; settings: Mus musculus
Outline: (§4)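 L1210 murine leukemia cells kept in static suspension culture at 38 °C in Fischer's medium with 10% heat-inactivated horse serum. Growth measured over 3 days with the compound present continuously at various concentrations. Growth rate = control doubling time / treated doubling time, using the final rate if growth slowed. IC50 = concentration that cuts growth rate to 50% of control.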

L1210 [5] = assay: Effect on DNA synthesis in L1210 measured by inhibition of incorporation of [3H]dThd into acid insoluble material after 0 hours expressed as percent of control; assay type: functional, Mus musculus; parameters: scale not given: the % may be the effect or the level left; outline: as §2
L1210 [6] = assay: Effect on RNA synthesis in L1210 measured by inhibition of incorporation of [3H]uridine into acid insoluble material after 0 hours expressed as percent of control; assay type: functional, Mus musculus; parameters: scale not given: the % may be the effect or the level left; outline: as §2
L1210 [7] = assay: Effect on protein synthesis in L1210 measured by inhibition of incorporation of [3H]leucine into acid insoluble material after 0 hours expressed as percent of control; assay type: functional, Mus musculus; parameters: scale not given: the % may be the effect or the level left; outline: as §3
L1210 [8] = assay: Effect on RNA synthesis in L1210 measured by inhibition of incorporation of [3H]uridine into acid insoluble material after 6 hours expressed as percent of control; assay type: functional, Mus musculus; parameters: scale not given: the % may be the effect or the level left; outline: as §2
L1210 [9] = assay: Growth rate in leukemia L1210 cells at 100 uM; assay type: functional, Mus musculus; outline: as §1
L1210 [10] = assay: Growth rate measured as ratio of population doubling time of control cells to that of treated L1210 cells at 10 uM
L1210 [11] = assay: In vitro inhibitory concentration of compound against leukemia L1210 cells; No significant inhibition; assay type: functional, cell-based, Mus musculus; outline: as §4

SMILES | GR (L1210 [1]) | IC50 (L1210 [4]) | also measured
COC(=O)Nc1nc(CCl)c[se]1 | 103% |  | 
COC(=O)Nc1nc(CCCl)cs1 | 92% |  | 
COC(=O)Nc1nc(CN=C=S)cs1 | 0% | 3.2 µM | Effect (L1210 [2]): 56%; Effect (L1210 [3]): 48%; Effect (L1210 [5]): 88%; Effect (L1210 [6]): 74%; Effect (L1210 [7]): 58%; Effect (L1210 [8]): 67%
CCOC(=O)Cc1csc(NC(=O)OC)n1 | 104% |  | 
COC(=O)Nc1nc(CCN=C=S)cs1 | 0% | 26 µM | 
COC(=O)Nc1nc(CCO)cs1 |  |  | GR control (L1210 [9]): 102%
COC(=O)Nc1nc(CN=C=[Se])cs1 | 0% | 7.6 µM | 
COC(=O)Nc1nc(CN=C=S)c[se]1 | 31% | 22 µM | 
COC(=O)Nc1nc(CCI)cs1 |  |  | GR (L1210 [10]): 92%
COC(=O)Nc1nc(CCl)cs1 | 96% |  | IC50 (L1210 [11]): Not Active
